Calls of active or inactive are those of the source. The calls are words filed in the database; no cut-off is given here.
Key:
[1] = Cytotoxicity against human IMR32 cells assessed as cell viability at 10 uM by MTT assay relative to control; type: cell-based; details: imr-32, 10 µM
How it was run: (§1)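 IMR-32 cells grown in MEM/F12 with 10% fetal bovine serum; viability read by MTT assay in 96-well format. Test concentrations were 1, 10 and 100 µM, each tested six times.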

[2] = Cytotoxicity against human IMR32 cells assessed as cell viability at 1 uM by MTT assay relative to control; type: cell-based; details: imr-32, 1 µM; how it was run: as §1
PC-12 [3] = experiment: Induction of neurite outgrowth in rat PC12 cells at 10 uM after 48 hrs; type: functional, cell-based
How it was run: (§2)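 PC-12 cells plated on collagen at 1 × 10^5 cells/mL and cultured 4 h. Compound added from MeOH at 3.3, 10, 33 or 100 µM (0.3% MeOH final), in duplicate, then incubated 48 h. Positive control NGF 10 ng/mL; negative control 0.3% MeOH. Over 300 cells or aggregates per well in six random fields scored by phase-contrast microscopy for neurite outgrowth.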

PC-12 [4] = experiment: Neuritogenic activity in rat PC12 cells assessed as round shaped cells with no neurite outgrowth at 100 uM after 48 hrs; type: functional
How it was run: (§3)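 PC-12 cells on collagen (1 × 10^5 cells/mL, 4 h pre-culture) treated in duplicate for 48 h, compound delivered in MeOH (0.3% final); NGF 10 ng/mL and 0.3% MeOH controls. By phase contrast, over 300 cells or aggregates per well in six random fields classed as round with no neurite, neurite ≤ cell body, or neurite ≥ twice cell diameter; given as % of cells.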

PC-12 [5] = experiment: Neuritogenic activity in rat PC12 cells assessed as round shaped cells with no neurite outgrowth at 33 uM after 48 hrs; type: functional; how it was run: as §3
[6] = Cytotoxicity against human IMR32 cells assessed as cell viability at 100 uM by MTT assay relative to control; type: cell-based, IMR-32; details: read-out: Activity; how it was run: as §1
PC-12 [7] = experiment: Neuritogenic activity in rat PC12 cells assessed as neurite length twice the cell diameter or longer at 100 uM after 48 hrs; type: functional; how it was run: as §3
PC-12 [8] = experiment: Induction of neurite outgrowth in rat PC12 cells at 33 uM after 48 hrs; type: functional; how it was run: as §2
PC-12 [9] = experiment: Neuritogenic activity in rat PC12 cells assessed as neurite length equal or less than cell body at 100 uM after 48 hrs; type: functional; how it was run: as §3
PC-12 [10] = experiment: Neuritogenic activity in rat PC12 cells assessed as neurite length equal or less than cell body at 33 uM after 48 hrs; type: functional; how it was run: as §3
PC-12 [11] = experiment: Induction of neurite outgrowth in rat PC12 cells at 3.3 uM after 48 hrs; type: functional, cell-based; how it was run: as §2
PC-12 [12] = experiment: Induction of neurite outgrowth in rat PC12 cells at 100 uM after 48 hrs; type: functional; how it was run: as §2

With `CC[C@@H](C)C[C@@H](C)/C=C(C)/C=C/C=C/C(=O)c1c(O)c([C@]2(O)CC[C@@H](O)CC2)c[nH]c1=O` [N-DEOXYMILITARINONE A] as the compound, how does the Activity [1] read?
The Activity was “Not Active”.

What about the Activity [2] of the same compound?
The Activity was “Not Active”.

And the Activity (PC-12 [3])?
Its Activity is “inactive”.

And the Activity (PC-12 [4])?
Its Activity is 49%.

And the Activity (PC-12 [5])?
The Activity was 88%.

What about the viability at 100 µM [6] of the same compound?
The viability at 100 µM was 22%.

What about the Activity (PC-12 [7]) of the same compound?
Its Activity is 21%.

What about the Activity (PC-12 [8]) of the same compound?
The Activity was 12%.

And the Activity (PC-12 [9])?
The Activity was 30%.

What about the Activity (PC-12 [10]) of the same compound?
The Activity was 12%.

And the Activity (PC-12 [11])?
The Activity was “inactive”.

What about the Activity (PC-12 [12]) of the same compound?
Its Activity is 51%.
